# Tested on: Osteoclast-like
# Experiment: Percent inhibition of tartrate resistant acid phosphatase positive osteoclast like multinucleated cells formation by 1-alpha, 25-dihydroxy vitamin D3 in mouse bone marrow cells
# Type: functional
# Parameters: concentration or dose not given beside the values
# Outline: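 Run as a co-culture assay. Formation of osteoclast-like multinucleated cells was induced with 1α,25-dihydroxy vitamin D₃.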
row,Compound,Inhibition
1,CCC(C)C(NC(=O)[C@]12CCC(C)(C)C[C@H]1C1=CC[C@@H]3[C@@]4(C)CC[C@H](O)C(C)(C)C4CC[C@@]3(C)[C@]1(C)CC2)C(=O)O (stereo partly specified),53.5%
2,CC(C)C(NC(=O)[C@]12CCC(C)(C)C[C@H]1C1=CC[C@@H]3[C@@]4(C)CC[C@H](O)C(C)(C)C4CC[C@@]3(C)[C@]1(C)CC2)C(=O)O (stereo partly specified),41.3%
3,CC(NC(=O)[C@]12CCC(C)(C)C[C@H]1C1=CC[C@@H]3[C@@]4(C)CC[C@H](O)C(C)(C)C4CC[C@@]3(C)[C@]1(C)CC2)C(=O)O (stereo partly specified),87.8%
4,CC1(C)CC[C@]2(C(=O)O)CC[C@]3(C)C(=CC[C@@H]4[C@@]5(C)CC[C@H](O)C(C)(C)C5CC[C@]43C)[C@@H]2C1 (stereo partly specified),27.6%
5,CC1(C)CC[C@]2(C(=O)N3CCCC3C(=O)O)CC[C@]3(C)C(=CC[C@@H]4[C@@]5(C)CC[C@H](O)C(C)(C)C5CC[C@]43C)[C@@H]2C1 (stereo partly specified),21%
6,CC1(C)CC[C@]2(C(=O)N3CCCC3C(=O)O)CC[C@]3(C)C(=CC(=O)[C@@H]4[C@@]5(C)CC[C@H](O)C(C)(C)C5CC[C@]43C)[C@@H]2C1 (stereo partly specified),40.3%
7,CC1(C)CC[C@]2(C(=O)NC(Cc3ccccc3)C(=O)O)CC[C@]3(C)C(=CC[C@@H]4[C@@]5(C)CC[C@H](O)C(C)(C)C5CC[C@]43C)[C@@H]2C1 (stereo partly specified),16.3%
8,CC1(C)CC[C@]2(C(=O)O)CC[C@]3(C)C(=CC(=O)[C@@H]4[C@@]5(C)CC[C@H](O)C(C)(C)C5CC[C@]43C)[C@@H]2C1 (stereo partly specified),38.5%
9,CC(C)C(NC(=O)[C@]12CCC(C)(C)C[C@H]1C1=CC(=O)[C@@H]3[C@@]4(C)CC[C@H](O)C(C)(C)C4CC[C@@]3(C)[C@]1(C)CC2)C(=O)O (stereo partly specified),59%
10,CCC(C)C(NC(=O)[C@]12CCC(C)(C)C[C@H]1C1=CC(=O)[C@@H]3[C@@]4(C)CC[C@H](O)C(C)(C)C4CC[C@@]3(C)[C@]1(C)CC2)C(=O)O (stereo partly specified),62%
11,CC1(C)CC[C@]2(C(=O)NCC(=O)O)CC[C@]3(C)C(=CC(=O)[C@@H]4[C@@]5(C)CC[C@H](O)C(C)(C)C5CC[C@]43C)[C@@H]2C1 (stereo partly specified),83.3%
12,CC1(C)CC[C@]2(C(=O)NC(Cc3ccccc3)C(=O)O)CC[C@]3(C)C(=CC(=O)[C@@H]4[C@@]5(C)CC[C@H](O)C(C)(C)C5CC[C@]43C)[C@@H]2C1 (stereo partly specified),36.5%
13,CC(C)CC(NC(=O)[C@]12CCC(C)(C)C[C@H]1C1=CC[C@@H]3[C@@]4(C)CC[C@H](O)C(C)(C)C4CC[C@@]3(C)[C@]1(C)CC2)C(=O)O (stereo partly specified),51.2%
14,CC(NC(=O)[C@]12CCC(C)(C)C[C@H]1C1=CC(=O)[C@@H]3[C@@]4(C)CC[C@H](O)C(C)(C)C4CC[C@@]3(C)[C@]1(C)CC2)C(=O)O (stereo partly specified),76.3%
15,CC(C)CC(NC(=O)[C@]12CCC(C)(C)C[C@H]1C1=CC(=O)[C@@H]3[C@@]4(C)CC[C@H](O)C(C)(C)C4CC[C@@]3(C)[C@]1(C)CC2)C(=O)O (stereo partly specified),69.5%
16,CC1(C)CC[C@]2(C(=O)NCC(=O)O)CC[C@]3(C)C(=CC[C@@H]4[C@@]5(C)CC[C@H](O)C(C)(C)[C@@H]5CC[C@]43C)[C@@H]2C1,61.5%

# — ChEMBL document CHEMBL1144339, “Synthesis and activity of oleanolic acid derivatives, a novel class of inhibitors of osteoclast formation” (2005)
